A selection: hits, their analogues and other compounds. The true share with any hit is near 4.2%.
GalR3 antagonist: blocks the human galanin receptor 3; O60755; HEK293 GalR3-CNG cAMP membrane potential fluorescence; galR3 body fused to GalR1 C-terminus; inhibition, % at 3 µM; actives 0.44% (n = 360,000);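 active means inhibition above the screen-wide average plus 3 SD, cut at about 13% in these data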;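 further: forskolin and galanin both at EC90 stimulate the cells; cAMP rise reported by CNG channel membrane potential dye signal; 0% = forskolin plus galanin with DMSO and 100% = forskolin alone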
Target sequence (O60755 1-299 limits assumed): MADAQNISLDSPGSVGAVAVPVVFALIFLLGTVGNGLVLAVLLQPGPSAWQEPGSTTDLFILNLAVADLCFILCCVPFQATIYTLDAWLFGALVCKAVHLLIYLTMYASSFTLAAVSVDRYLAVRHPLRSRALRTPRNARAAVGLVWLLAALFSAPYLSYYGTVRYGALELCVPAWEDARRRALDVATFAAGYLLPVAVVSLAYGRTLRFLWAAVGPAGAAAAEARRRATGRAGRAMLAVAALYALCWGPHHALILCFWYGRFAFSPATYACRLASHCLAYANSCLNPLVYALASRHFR
OX1R antag-1: human HCRTR1 antagonism | actives 0.43% (n = 330,000) | CHO/OX1R cells, Fluo-8 calcium fluorescence, orexin A | AID 434989 | O43613 | inhibition, % at 5 µM;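 active means inhibition above its plate's threshold, mean inhibition of all tested compounds on the plate plus 3 SD, cut at about 37% in these data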;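 further: 0% = orexin A challenge wells and 100% = SB-334867-A antagonist wells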
Target sequence (O43613 whole entry, looked up): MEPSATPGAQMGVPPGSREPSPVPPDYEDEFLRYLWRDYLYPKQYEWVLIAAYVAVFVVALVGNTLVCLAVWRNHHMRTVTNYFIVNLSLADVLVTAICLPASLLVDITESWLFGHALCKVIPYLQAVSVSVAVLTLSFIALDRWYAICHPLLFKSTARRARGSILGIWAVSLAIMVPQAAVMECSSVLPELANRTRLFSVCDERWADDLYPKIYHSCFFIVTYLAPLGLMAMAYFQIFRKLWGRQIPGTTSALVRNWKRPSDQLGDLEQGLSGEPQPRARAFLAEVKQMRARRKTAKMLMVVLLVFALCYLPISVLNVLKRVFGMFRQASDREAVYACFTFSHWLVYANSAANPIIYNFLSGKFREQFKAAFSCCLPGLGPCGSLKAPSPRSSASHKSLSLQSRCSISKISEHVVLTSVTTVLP
TAAR1 ag: human TAAR1 agonism. AID 624467. actives 0.99% (n = 360,000). CHO RD-HGA16 TAAR1, Fluo-8 calcium fluorescence; vehicle wells 0%, saturating PEA agonist 100%. Q96RJ0. activation, % at 3 µM;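 active means activation above the mean activation of all test compounds in the run plus 3 SD, cut at about 38% in these data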
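Assay system: CHO-derived RD-HGA16 cells with stable Gα16 and human TAAR1; timing: 17-24 h seeding, 75 min 37 °C dye, 30 min RT; read-out: % activation from peak over basal fluorescence ratio, DMSO-to-PEA scaled; measured by: kinetic Fluo-8 calcium fluorescence; benchmarks: low control DMSO, high control PEA (EC100); doses: 3 µM single concentration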
TAAR1 antagonist: antagonists of human TAAR1; CHO RD-HGA16 TAAR1, Fluo-8 calcium fluorescence, antagonist; inhibition, % at 3 µM; AID 624466; actives 1.5% (n = 360,000); Q96RJ0;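 active means inhibition above a per-plate cutoff, the mean inhibition of test compounds on that plate plus 3 SD, cut at about 49% in these data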;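 further: 0% = DMSO plus EC80 beta-PEA response and 100% = DMSO alone without agonist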
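Assay system: RD-HGA16 CHO cells with stable hTAAR1 and Gα16 / Reagent: EC80 β-phenethylamine stimulus / Doses: 3 µM, single point / Timing: dye loading 75 min at 37 °C, then 30 min room temperature / Measured by: Fluo-8 intracellular calcium dye fluorescence, real-time kinetic reads / Controls: vehicle wells and EC80 agonist wells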
CHO parental Ca: signal in parental CHO cells, OX1R antagonist counter-screen; AID 463079; actives 0.63% (n = 330,000); parental CHO-K1, ATP-induced calcium, Fluo-8 fluorescence; inhibition, % at 5.6 µM;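 active means inhibition above that plate's mean sample inhibition plus 3 SD, cut at about 26% in these data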;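 further: 0% = ATP-challenged DMSO wells and 100% = DMSO wells without ATP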
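Test system: untransfected parental CHO cell line. Compound: one dose, 5.6 µM nominal. Detection: intracellular calcium via Fluo-8 no-wash fluorescent dye. Measure: % inhibition. Benchmarks: ATP-challenged DMSO wells low, unchallenged DMSO wells high.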
OX1R antag-2: OX1R (human) antagonism. inhibition, % at 6.6 µM. actives 1.8% (n = 330,000). OX1R-expressing cells, FRET antagonist read-out; in the data active means inhibition mostly above about 38%, no sharp cut-off; inactive means mostly below about 40%;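 further: 0% = agonist challenge alone and 100% = reference antagonist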
Numbers without * were called inactive.

Results for C=CCn1c(O)c(C=Nc2ccccc2)sc1=S ?
GalR3 antagonist: -8; OX1R antag-1: -27; TAAR1 ag: 14; TAAR1 antagonist: -6; CHO parental Ca: -11; OX1R antag-2: 21

How did CCc1c(C2(O)CCCCC2)[nH]c2ccc(C(F)(F)F)cc12 do in these assays?
GalR3 antagonist: -2; OX1R antag-1: 35; TAAR1 ag: -1; TAAR1 antagonist: 4; CHO parental Ca: 40*; OX1R antag-2: 59*

How did Cc1cccc(C)c1NC(=O)CN(c1ccccn1)S(=O)(=O)c1ccccc1 do in these assays?
GalR3 antagonist: -1; OX1R antag-1: -15; TAAR1 ag: 1; TAAR1 antagonist: 6; CHO parental Ca: 25*; OX1R antag-2: 16

How did COc1ccc(Nc2nc3ccc(OC)cc3s2)cc1 do in these assays?
GalR3 antagonist: 2; OX1R antag-1: -14; TAAR1 ag: 0; TAAR1 antagonist: 10; CHO parental Ca: 5; OX1R antag-2: 30

How did O=C(O)c1cccc(NC(=S)N/N=C/c2ccccc2OCc2ccc(Br)cc2)c1 do in these assays?
GalR3 antagonist: 2; OX1R antag-1: 16; TAAR1 ag: -2; TAAR1 antagonist: -1; CHO parental Ca: 42*; OX1R antag-2: 50

How did COc1ccc(CNC(=O)c2oc3ccc(S(=O)(=O)N4CCOCC4)cc3c2C)cc1 do in these assays?
GalR3 antagonist: -8; OX1R antag-1: -6; TAAR1 ag: 29; TAAR1 antagonist: 51*; CHO parental Ca: -12; OX1R antag-2: 4

Results for O=[N+]([O-])c1ccc(O)c(/C=N/Nc2nc3ccccc3[nH]2)c1 ?
GalR3 antagonist: 6; OX1R antag-1: -17; TAAR1 ag: 1; TAAR1 antagonist: 5; CHO parental Ca: -21; OX1R antag-2: 9

How did CN(C)C(/C=C/Nc1ccc([N+](=O)[O-])cc1)=C(C#N)C#N do in these assays?
GalR3 antagonist: -3; OX1R antag-1: -4; TAAR1 ag: 3; TAAR1 antagonist: 8; CHO parental Ca: -6; OX1R antag-2: 58*

How did Cc1nn(-c2ccccc2)c2sc(C(=O)NNC(=O)COc3ccccc3)cc12 do in these assays?
GalR3 antagonist: 0; OX1R antag-1: -9; TAAR1 ag: 2; TAAR1 antagonist: -6; CHO parental Ca: -6; OX1R antag-2: 49*

Results for O=[N+]([O-])c1ccc(S(=O)(=O)NCCc2ccncc2)cc1 ?
GalR3 antagonist: -5; OX1R antag-1: -16; TAAR1 ag: 3; TAAR1 antagonist: 15; CHO parental Ca: -4; OX1R antag-2: 43*

How did Cc1ccc(NC(=O)c2nc[nH]c2C(=O)NCCCCNC(=O)c2[nH]cnc2C(=O)Nc2ccc(C)cc2)cc1 do in these assays?
GalR3 antagonist: -7; OX1R antag-1: -10; TAAR1 ag: 18; TAAR1 antagonist: 60*; CHO parental Ca: -9; OX1R antag-2: 1

Results for O=C(Oc1ccccc1)c1ccccc1OS(=O)(=O)c1ccccc1 ?
GalR3 antagonist: -5; OX1R antag-1: 61*; TAAR1 ag: 0; TAAR1 antagonist: 13; CHO parental Ca: 65*; OX1R antag-2: 41

What do the screens show for `Cc1ccnn1CC(=O)N/N=C/c1ccc([N+](=O)[O-])s1`?
GalR3 antagonist: 0; OX1R antag-1: -18; TAAR1 ag: 3; TAAR1 antagonist: -1; CHO parental Ca: -13; OX1R antag-2: 51*

How did CCc1c(N)nc(N)nc1Nc1ccc(C)c(C)c1 do in these assays?
GalR3 antagonist: -6; TAAR1 ag: 2; TAAR1 antagonist: -4

How did COc1ccccc1-n1c(C)c(C(=O)O)c2cc(OC)c3ccccc3c21 do in these assays?
GalR3 antagonist: -2; OX1R antag-1: -10; TAAR1 ag: 1; TAAR1 antagonist: -4; CHO parental Ca: -6; OX1R antag-2: 8

How did Cc1ccc(S(=O)(=O)N/N=C\c2ccc([N+](=O)[O-])o2)cc1 do in these assays?
GalR3 antagonist: -5; OX1R antag-1: -14; TAAR1 ag: 5; TAAR1 antagonist: -8; CHO parental Ca: 0; OX1R antag-2: 2

What do the screens show for `CC(C)Cn1c(/C=C/c2ccccc2)nc2ccccc21`?
GalR3 antagonist: -5; OX1R antag-1: -34; TAAR1 ag: 2; TAAR1 antagonist: -29; CHO parental Ca: -42; OX1R antag-2: 35

How did O=C(O)c1cccc(NC(=S)NC(=O)c2ccc(-c3ccc(Cl)cc3)o2)c1 do in these assays?
GalR3 antagonist: -5; OX1R antag-1: -9; TAAR1 ag: 2; TAAR1 antagonist: -26; CHO parental Ca: -10; OX1R antag-2: 12

What do the screens show for `Clc1ccccc1CSc1nnc(-c2ccccn2)n1Cc1ccco1`?
GalR3 antagonist: 1; OX1R antag-1: 24; TAAR1 ag: 12; TAAR1 antagonist: 18; CHO parental Ca: -24; OX1R antag-2: 57*

How did Cc1ccc2c(c1)c(N=O)c(O)n2Cc1ccc(Cl)cc1 do in these assays?
GalR3 antagonist: 5; OX1R antag-1: -2; TAAR1 ag: 2; TAAR1 antagonist: -22; CHO parental Ca: 36*; OX1R antag-2: 6

Results for CCNS(=O)(=O)c1ccc(NC(=O)c2ccccc2SCCOC)cc1 ?
GalR3 antagonist: -5; OX1R antag-1: -17; TAAR1 ag: 5; TAAR1 antagonist: 15; CHO parental Ca: -17; OX1R antag-2: 0

Results for Cc1ccc(NC2=CC(=O)C(=O)c3ccccc32)c(C)c1 ?
GalR3 antagonist: -5; OX1R antag-1: -19; TAAR1 ag: 2; TAAR1 antagonist: 8; CHO parental Ca: -14; OX1R antag-2: 13

How did CC1CCN(C(=O)COC(=O)c2cc3ccccc3oc2=O)CC1 do in these assays?
GalR3 antagonist: -6; OX1R antag-1: -5; TAAR1 ag: 4; TAAR1 antagonist: -14; CHO parental Ca: -11; OX1R antag-2: 42*

What do the screens show for `Nc1nc(N)c(Br)c(Nc2ccc(Cl)c(Cl)c2)n1`?
GalR3 antagonist: -4; TAAR1 ag: 46*; TAAR1 antagonist: -15

Results for COc1cc(-c2cc(C(=O)N(C)Cc3ccccc3)c3ccccc3n2)cc(OC)c1OC ?
GalR3 antagonist: 1; OX1R antag-1: -36; TAAR1 ag: 5; TAAR1 antagonist: 47; CHO parental Ca: -25; OX1R antag-2: -26

Bioassay records: PubChem BioAssay, The Scripps Research Institute Molecular Screening Center
